Assays:
human BSEP = human BSEP (Homo sapiens, UniProt O95342); assay: BSEP inhibition, taurocholate uptake in HEK293 human BSEP vesicles; format: biochemical
HepG2 cells [1] = assay: Cellular respiration assay; format: cell-based; conditions: HepG2, 1-hour incubation; for decrease in OCR within predicted physiological range (in words): plasma Cmax to liver Cmax
Outline: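 HepG2 cells incubated 1 h with test compound (parent compounds or metabolites), then run on a Seahorse XFe96 per the Mito Stress Test Kit protocol. Baseline oxygen consumption rate is expressed as fold change versus 0.2% DMSO vehicle. The physiological range spans predicted plasma Cmax to predicted liver Cmax, from a PBPK model using the liver:blood Kp.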

HepG2 cells [2] = assay: Oxidative stress assay; format: cell-based; conditions: HepG2, 24-hour incubation; for concentrations with significant increases in ROS: DHE fluorescence vs 0.2% DMSO
Outline: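 Intracellular ROS were read by dihydroethidium fluorescence and expressed as fold change versus 0.2% DMSO vehicle, with troglitazone as positive control. Nominal concentrations covered each compound's predicted plasma and liver Cmax (PBPK). Reported values come from the 24-hour exposure; a 1-hour exposure was also run. Plotted with standard deviation; significance by Kruskal–Wallis test.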

liver GSH = conditions: mice, intravenous, after a toxic dose of acetaminophen; cited from earlier work
GSH in the liver = conditions: rats, intravenous administration; cited from earlier work

human BSEP, sequence (O95342 whole entry): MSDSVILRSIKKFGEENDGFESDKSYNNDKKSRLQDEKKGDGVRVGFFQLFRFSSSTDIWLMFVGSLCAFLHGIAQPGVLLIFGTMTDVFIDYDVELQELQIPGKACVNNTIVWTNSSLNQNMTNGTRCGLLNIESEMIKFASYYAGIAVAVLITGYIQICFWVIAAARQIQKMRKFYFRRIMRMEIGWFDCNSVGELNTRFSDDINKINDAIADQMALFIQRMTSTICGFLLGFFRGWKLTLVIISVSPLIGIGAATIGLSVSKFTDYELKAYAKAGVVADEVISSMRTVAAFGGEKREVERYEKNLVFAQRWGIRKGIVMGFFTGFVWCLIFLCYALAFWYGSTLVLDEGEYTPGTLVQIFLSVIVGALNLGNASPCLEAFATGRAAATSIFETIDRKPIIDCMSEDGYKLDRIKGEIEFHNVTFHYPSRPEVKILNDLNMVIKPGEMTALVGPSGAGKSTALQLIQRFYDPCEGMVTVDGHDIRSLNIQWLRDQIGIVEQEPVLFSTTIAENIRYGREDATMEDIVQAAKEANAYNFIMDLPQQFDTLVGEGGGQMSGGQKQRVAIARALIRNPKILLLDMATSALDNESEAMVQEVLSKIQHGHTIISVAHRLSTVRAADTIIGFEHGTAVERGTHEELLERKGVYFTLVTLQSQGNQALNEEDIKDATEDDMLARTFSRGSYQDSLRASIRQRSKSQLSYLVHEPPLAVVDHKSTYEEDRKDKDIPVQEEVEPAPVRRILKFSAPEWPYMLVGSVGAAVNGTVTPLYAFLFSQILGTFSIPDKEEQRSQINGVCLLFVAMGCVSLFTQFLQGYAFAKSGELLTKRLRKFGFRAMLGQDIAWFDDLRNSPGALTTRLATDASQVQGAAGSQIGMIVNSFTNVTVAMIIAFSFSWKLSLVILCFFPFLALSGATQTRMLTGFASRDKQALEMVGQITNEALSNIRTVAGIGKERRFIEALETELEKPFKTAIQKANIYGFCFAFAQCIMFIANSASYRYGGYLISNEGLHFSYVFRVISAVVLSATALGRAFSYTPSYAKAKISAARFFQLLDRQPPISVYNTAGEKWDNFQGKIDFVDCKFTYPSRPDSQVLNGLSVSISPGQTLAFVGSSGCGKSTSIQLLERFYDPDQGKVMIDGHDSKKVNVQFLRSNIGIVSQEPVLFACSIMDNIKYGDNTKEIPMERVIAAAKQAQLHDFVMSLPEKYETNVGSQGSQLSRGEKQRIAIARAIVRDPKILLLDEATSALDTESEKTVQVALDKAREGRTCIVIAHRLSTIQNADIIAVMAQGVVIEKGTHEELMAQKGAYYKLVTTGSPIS

Structure (SMILES) | IC50 (human BSEP) [µM] | decrease in OCR within predicted physiological range (in words) (HepG2 cells [1]) | concentrations with significant increases in ROS (HepG2 cells [2]) [µM] | decrease in OCR at 10 μM (HepG2 cells [1]) | magnitude of ROS increase compared with another compound (in words) (HepG2 cells [2]) | other results
Cc1nn(C)cc1S(=O)(=O)NC(=O)c1ccc(-n2ccc(OCC(C)(C)C(F)(F)F)n2)nc1N1C[C@@H](C)CC1(C)C [Elexacaftor, elexacaftor] | 37.1 | induced a decrease in OCR | 40 |  |  | 
[2H]C([2H])([2H])C(c1cc(C(C)(C)C)c(NC(=O)c2c[nH]c3ccccc3c2=O)cc1O)(C([2H])([2H])[2H])C([2H])([2H])[2H] [Deutivacaftor, deutivacaftor] |  |  |  | ~ 50% | nearly identical levels of ROS increases at the same concentrations as ivacaftor | 
CC(C)(C)c1cc(C(C)(C)C)c(NC(=O)c2c[nH]c3ccccc3c2=O)cc1O [Ivacaftor, ivacaftor] | > 100 | induced the most prominent decrease in OCR |  | ~ 50% | matched or surpassed that of the positive control, troglitazone | 
CC(C)(CO)c1cc2cc(NC(=O)C3(c4ccc5c(c4)OC(F)(F)O5)CC3)c(F)cc2n1C[C@@H](O)CO [Tezacaftor, tezacaftor] | > 100 | did not induce a notable decrease in OCR |  |  |  | 
CC(C)(C)c1cc(C(C)(C)CO)c(O)cc1NC(=O)c1c[nH]c2ccccc2c1=O [M1 ivacaftor] |  | did not induce any notable decrease | 100 |  |  | 
CC(=O)N[C@@H](CS)C(=O)O [NAC, n‐acetyl cysteine] |  |  |  |  |  | recovery of liver GSH compared with untreated values (liver GSH): 75%; recovery of mitochondrial GSH compared with untreated values (liver GSH): 45%; increase in levels of GSH in the liver (GSH in the liver): 50%
